Assay outcomes as filed in PubChem.
mABHD4 FP: inhibits mouse alpha/beta hydrolase domain 4; Q8VD66; purified mABHD4, FP-Rh probe fluorescence polarization; AID 720543; inhibition, % at 8.92 µM; hit rate 0.54% among 370,000;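 active means inhibition exceeding the mean over every tested compound plus 3 SD, cut at about 30% in these data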
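Material: mouse ABHD4 enzyme, wild type; Benchmarks: S159A mutant high control, sample median low control; Buffer or medium: HEPES pH 7.0, NaCl, Pluronic buffer; Signal: fluorescence polarization; Read-out: percent inhibition of probe binding, normalized to plate controls; Timing: pre-incubation 45 min, probe exposure 60 min, at 25 °C; Dosing: 8.92 µM, single dose.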
HTRA1 inhibitor: blocks human HTRA1 serine peptidase; recombinant HTRA1, FP-rhodamine activity-based probe, fluorescence polarization; inhibition, % at 5.96 µM; hit rate 0.5% among 340,000; in the data active means inhibition above about 36%
Target sequence (Q92743 whole entry, looked up): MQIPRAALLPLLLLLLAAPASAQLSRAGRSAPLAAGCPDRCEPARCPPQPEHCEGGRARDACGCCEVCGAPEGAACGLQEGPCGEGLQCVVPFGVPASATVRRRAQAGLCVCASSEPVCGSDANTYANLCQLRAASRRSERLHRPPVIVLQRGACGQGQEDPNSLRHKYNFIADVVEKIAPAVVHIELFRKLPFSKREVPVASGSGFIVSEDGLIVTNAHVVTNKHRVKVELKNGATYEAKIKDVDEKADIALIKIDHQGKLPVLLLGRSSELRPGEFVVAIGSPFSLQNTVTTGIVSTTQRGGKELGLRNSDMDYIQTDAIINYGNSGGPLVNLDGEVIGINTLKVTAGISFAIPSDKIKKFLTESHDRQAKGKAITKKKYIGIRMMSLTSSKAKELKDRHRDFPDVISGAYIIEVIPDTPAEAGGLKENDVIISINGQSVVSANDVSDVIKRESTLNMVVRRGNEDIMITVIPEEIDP
SIAE primary: blocks human sialic acid acetylesterase; Q9HAT2; SIAE FP-Rh probe binding, fluorescence polarization; inhibition, % at 9.66 µM; hit rate 0.69% among 370,000; AID 1053197;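 active means inhibition above a cutoff: mean of compounds within the control limits plus 3 SD of those, cut at about 17% in these data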
ARNT-TACC3 inh: disruptors of human ARNT/TACC3 interaction; Q9Y6A5; AlphaScreen His-ARNT PAS-B/GST-TACC3 binding, luminescence; TACC3 fragment carries E629A point mutation; inhibition, % at 9.99 µM; hit rate 0.66% among 390,000; AID 623870;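 active means mean inhibition of replicates at least 50% and at least half of replicates each reaching 50%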
TCR CD3 inh: inhibitors of human TCR-CD3 interaction | TAMRA-labeled TCR probe fluorescence, biochemical | inhibition, % at 9.4 µM | hit rate 0.37% among 360,000; in the data active means inhibition above about 19%;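 further: recombinant mutant TCR 2C K166C tagged with TAMRA read by polarization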
SIAE inh conf: human SIAE inhibition, confirmation; hit rate 13% among 2,300; SIAE FP-Rh activity-based probe, fluorescence polarization; inhibition, % at 9.66 µM; shares compounds with SIAE primary; AID 1117263;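 active means mean inhibition of the replicates above the hit cutoff set in the primary screen, cut at about 17% in these data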;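 further: inhibitors lower polarization as more probe stays unbound to SIAE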
Each line names hits and unclear results; the compound was inactive in the other large screens (follow-up assays come after a bar, where shown). Most compounds without a hit are left out; they make up all but 1.8% or so of the library.

COc1cc(NC(=O)c2cccs2)c(OC)cc1NC(=O)Cc1ccccc1	SIAE primary 19 | SIAE inh conf inactive
COc1ccc(NS(=O)(=O)c2ccc(C)c(C(=O)NNC(=O)c3ccccc3O)c2)cc1	none
O=C(C1CCCC1)N1[C@@H](CO)[C@@H]2c3ccccc3NC[C@@H]21	none (no result: mABHD4 FP, HTRA1 inhibitor, SIAE primary, TCR CD3 inh)
C[C@H]1CCCCO[C@H](CN(C)C(=O)Nc2ccc3c(c2)OCO3)[C@@H](C)CN([C@@H](C)CO)C(=O)c2cc(NC(=O)Nc3cccc4ccccc34)ccc2O1	none (no result: mABHD4 FP, HTRA1 inhibitor, SIAE primary, TCR CD3 inh)
NC(Cc1ccc(C(F)(F)F)cc1)c1csc(NC(=O)Nc2ccccc2Cl)n1 (configuration not stated)	SIAE primary 20 (no result: HTRA1 inhibitor, ARNT-TACC3 inh) | SIAE inh conf 21
C[C@@H]1CCCCO[C@@H](CN(C)S(=O)(=O)c2cn(C)cn2)[C@@H](C)CN([C@@H](C)CO)C(=O)c2cc(NS(=O)(=O)c3cn(C)cn3)ccc2O1	none (no result: mABHD4 FP, HTRA1 inhibitor, SIAE primary, TCR CD3 inh)
Cn1cc(S(=O)(=O)N2CCN(c3ccccc3)CC2)c(=O)n(C)c1=O	SIAE primary 60 | SIAE inh conf inactive
CCn1nc(NS(=O)(=O)c2ccc(NC(C)=O)cc2)c2cc3cccc(C)c3nc21	SIAE primary 18 | SIAE inh conf inactive
O=C1CC(c2ccc(F)cc2)C(n2cncn2)C(O)=C1C1NCCc2ccccc21 (configuration not stated)	SIAE primary 26 | SIAE inh conf inactive
CCCNC(=O)N1C[C@H]2[C@@H](c3ccccc31)[C@H](CO)N2CC1CCCCC1	none (no result: mABHD4 FP, HTRA1 inhibitor, SIAE primary, TCR CD3 inh)
Cc1cc(C)cc(N/C(N)=N/c2nc(C)cc(C)n2)c1	SIAE primary 23 | SIAE inh conf inactive
CCOc1ccccc1OCCC(=O)NNC(=O)Cn1nc(C)cc1C	SIAE primary 17 | SIAE inh conf inactive
Cn1c2ccccc2c2cc(/C=N/NC(=O)c3cc(O)cc(O)c3)ccc21	none
O=C(Nc1ccc(Nc2ccccc2)cc1)Nc1ccccc1Cl	SIAE primary 24 | SIAE inh conf inactive
COc1ccc(N2CCN(c3ncnc4scc(-c5ccc(C)cc5)c34)CC2)cc1	SIAE primary 17 | SIAE inh conf inactive
COCCn1c(-c2ccc(C#N)cc2)nc2c1c(=O)[nH]c(=O)n2Cc1ccccc1	none
COCCN(C(=O)c1cc(-c2ccco2)nc2ccccc12)c1c(N)n(Cc2ccccc2)c(=O)[nH]c1=O	SIAE primary 42 | SIAE inh conf inactive
NNC(=O)c1cc(-c2cccs2)nc2ccccc12	none
Cc1c(C2(O)CCCCC2)[nH]c2ccc(C#N)cc12	SIAE primary 18 | SIAE inh conf inactive
C[C@H]1CCCCO[C@H](CN(C)C(=O)Cc2ccccc2)[C@@H](C)CN([C@@H](C)CO)C(=O)c2cc(NC(=O)CCC(F)(F)F)ccc2O1	none (no result: mABHD4 FP, HTRA1 inhibitor, SIAE primary, TCR CD3 inh)
O=C(c1cccc(C(=O)N2CCN(c3ncccn3)CC2)c1)N1CCN(c2ncccn2)CC1	none
O=C(C[n+]1cccc2ccccc21)c1ccc(Br)cc1	SIAE primary 20 | SIAE inh conf inactive
CC(C)(C)NCCC(O)c1cc(C(F)(F)F)nc2c(C(F)(F)F)cccc12 (configuration not stated)	SIAE primary 78 | SIAE inh conf inactive
COc1ccc(C2(O)CN(c3ccc(C)cc3)C3=[N+]2CCCC3)cc1 (configuration not stated)	SIAE primary 20 | SIAE inh conf inactive
CCCCC(=O)NC(c1ccccc1Cl)c1c(O)ccc2ccccc12 (configuration not stated)	none
COc1ccccc1NC(=O)c1cc2cc(Br)ccc2cc1O	SIAE primary 43 | SIAE inh conf inactive
O=C(NCc1ccccc1)c1cc(-c2cccs2)on1	none
Cc1ccc(NC2=CC(=O)C(=O)c3ccccc32)c(C)c1	none
C[C@H]1CN([C@@H](C)CO)C(=O)c2cc(NS(=O)(=O)c3ccc(Cl)cc3)ccc2O[C@@H]1CN(C)C(=O)Nc1ccc2c(c1)OCO2	none (no result: mABHD4 FP, HTRA1 inhibitor, SIAE primary, TCR CD3 inh)
CCOc1ccccc1CN1CCNC(=O)C1CC(=O)NCCCn1cccn1 (configuration not stated)	none
CN(C)c1cccc(NC(=O)NC2(C)CCS(=O)(=O)C2)c1 (configuration not stated)	none
Cc1nc(NS(=O)(=O)c2ccccc2)sc1NC(=O)Nc1ccc(Cl)cc1	SIAE primary 18 | SIAE inh conf 27
O=C(NCc1cccs1)c1ccccc1	none
